Pyk2 oligo antag: antagonists of Pyk2 self-association, primary screen, Q293 cells, FERM NanoBiT luminescence, HTS; Protein-tyrosine kinase 2-beta (Homo sapiens), Q14289; hits give low values; z-score (the deposit names both 25 µM and 10 µM); hit rate 0.83% among 99,000; AID 1347419, 2020;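 active means Z-score of -3 or lower, scaled per plate to the spread of control and sample wells; inactive means z-score above -3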;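 further: negative z-score means lost luminescence so less FERM oligomerization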
Rev-RRE block: HIV-1 Rev-RRE binding inhibitors, primary screen, biochemical, FRET, protein-RNA interaction; Rev peptide-RRE RNA binding; AID 704, 2007; inhibition, % at 8 µM; P05866; hit rate 0.79% among 97,000;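 active means inhibition above the screen-wide mean plus 3 SD, cut at about 35% in these data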
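Assay system: labelled RRE RNA duplex and labelled Rev peptide / Medium: HEPES pH 7.5 salt buffer with EDTA / Reagent: labelled Rev peptide / Schedule: 5 + 15 min at 25 °C / Signal: FRET, excitation 480 nm, emission 540 nm donor and 671 nm acceptor / Benchmarks: DMSO and neomycin B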
PTPN22 inh 2: PTPN22 phosphatase inhibitors, primary screen, biochemical, DiFMUP fluorescence, 2 µM; recombinant LYP catalytic domain; inhibition, % at 2 µM; hit rate 0.21% among 96,000;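 active means inhibition at 2 µM at or above a set limit, the screen mean plus 3 SD, cut at about 24% in these data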
LYP act: LYP phosphatase activators, primary screen, biochemical, DiFMUP fluorescence, 2 µM | Tyrosine-protein phosphatase non-receptor type 22 (Homo sapiens), Q9Y2R2 | recombinant LYP; 0 = plate median, 100 = signal doubled | activation, % at 2 µM | hit rate 0.11% among 96,000;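 active means activation at 2 µM above a set limit, the mean plus 5 SD, cut at about 37% in these data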
Numbers stand for hits; n = inactive; x = not tested or not shown; [ ] = dose if it differs, or a comment. The list is not random: actives were taken first. Their share in the collection is about 1.8%.

SMILES | Pyk2 oligo antag | Rev-RRE block | PTPN22 inh 2 | LYP act
O=C1O/C(=C/C(=O)N2CCOCC2)c2ccccc21 | n | n | n | n
NC12CC3CC(C1)CC(CO)(C3)O2 | n | x | x | x
CCOc1ccc(S(=O)(=O)Nc2ccccc2C(=O)Nc2ccccc2N2CCOCC2)cc1 | -3.1 | n | n | n
Cc1c(-c2ccccc2)sc(N)c1C(=O)N1CCOCC1 | n | n | n | n
CCN1C(=O)/C(=C/c2nc3ccccc3c(=O)n2-c2ccccc2)c2ccccc21 | -3.2 | n | n | n
Nc1nnnn1/N=C/c1ccccc1C(F)(F)F | n | n | 69 | n
O=C(Cn1nnc(-c2ccc(Cl)cc2)n1)NCC1CCCCC1 | n | n | n | n
N#C/C(=C(/O)COC(=O)Cc1c[nH]c2ccccc12)c1nc2ccccc2[nH]1 | n | n | n | n
N#CC(C(=O)NCc1ccccc1)c1nc2ccccc2nc1N1CCCC1 (configuration not stated) | n | 62 | n | n
O=c1nc2n(c3ccc(Br)cc13)CCS2 | n | n | n | n
COC(=O)C1=C(CSc2nc3c(cc2C#N)CN(C)CC3)OC(N)=C(C#N)C1c1ccc(F)cc1 (configuration not stated) | n | 65 | n | n
CCc1nc(NCc2ccccn2)c2oc3ccccc3c2n1 | -3 | x | x | x
O=C(C1=C(O)C(=O)N(c2ncccn2)C1c1cccc(Cl)c1)c1ccco1 (configuration not stated) | n | 36 | n | n
COc1ccc(Br)cc1C(=O)Nc1ccccc1-c1ccccc1 | -3.6 | n | n | n
O=C1NC(=O)[C@@H]2C3c4ccccc4C=CN3[C@H](C(=O)c3cccs3)[C@H]12 (some centres not stated) | x | n | n | n
CSc1ccc(CNCCCN(C)C)cc1 | n | x | x | x
CC(=NCCN1CCNCC1)C1=C(O)CC(C)(C)CC1=O | n | n | n | n
O=C(Nc1cccc2ccccc12)N1CCN(c2ccccc2)CC1 | -3.8 | n | n | n
Cc1cc(S(=O)(=O)N2CCOCC2)ccc1F | n | n | n | n
CCOC(=O)c1c(C=O)c(C)n(Cc2ccc(Cl)cc2)c1C | -3.2 | n | n | n
CC1CCCCN1c1nnc(NC(=O)c2cc(-c3ccc(Br)cc3)on2)s1 (configuration not stated) | x | n | n | n
Cc1c(CCO)c(=O)n(-c2ccccc2)n1S(=O)(=O)c1ccc(Cl)cc1 | n | n | n | n
Nc1nc(N)c2sc3nc(C(F)(F)F)cc(C(F)(F)F)c3c2n1 | n | 37 | n | n
N#C/C(=C\Nc1ccccc1O)c1nc2ccccc2o1 | -3.4 | x | x | x
Cc1nc(SCC(=O)Nc2ccc3c(c2)OCO3)c(C#N)c2c1CCCC2 | -3.2 | n | n | n
SMILES | Pyk2 oligo antag | Rev-RRE block | PTPN22 inh 2 | LYP act
COc1cc(C2c3c(-c4ccccc4)n[nH]c3C(=O)N2c2ccccc2)ccc1O (configuration not stated) | -3.1 | n | n | n
Cc1cccn2c(=O)c(C=Nc3ccccc3)c(NCc3ccco3)nc12 | n | n | n | n
CCNc1nc(ON=C(C)C)nc(N(C)C)n1 | n | x | x | x
COc1ccc(OCC(=O)OCCN2C(=O)c3ccccc3C2=O)cc1 | n | n | n | n
Nn1cnnc1N/N=C/c1cc(Br)cc(Br)c1O | n | n | 28 | n
CCOC(=O)c1c(C)nc2c(c1-c1ccc(OC)c(OC)c1)C(=O)c1ccccc1-2 | n | n | n | n
COCCCN(C(C)=O)c1nc(-c2ccc(OC)cc2)cs1 | n | n | n | n
CCCCC1(C)OC(=O)C(=Cc2ccc(N(CC)CC)cc2)C(=O)O1 (configuration not stated) | n | 87[fluorescence artefact?] | n | n
Cc1cc(C)nc(NN2C(=O)/C(=C/c3ccccc3)SC2=S)n1 | n | n | n | n
CCN(CC)c1ccc(C=Nc2ccc(N(C)C)cc2)c(O)c1 | n | 81[fluorescence artefact?] | n | n
COc1ccc2cc3cc(C(=O)NCc4ccc5c(c4)OCO5)oc3nc2c1 | n | n | n | n
O=C(Nc1ccc(N2CCN(C(=O)c3ccccc3)CC2)c(Cl)c1)c1ccco1 | n | n | n | n
c1cncc(-c2nc(NCC3COc4ccccc4O3)c3ccccc3n2)c1 (configuration not stated) | -3.8 | n | n | n
Cc1oc(-c2ccccc2F)nc1CSCC(=O)NCc1ccc2c(c1)OCO2 | n | n | n | n
CCc1ccccc1N1CCN(S(=O)(=O)c2ccc(F)c(C)c2)CC1 | -3.3 | n | n | n
COc1ccc(/C=C2/SC(c3ccc(C)cc3)=NC2=O)cc1OC | n | 114[fluorescence artefact?] | n | n
CCOC(=O)CSc1nnc(Cn2nnc(-c3ccccc3)n2)n1C | n | n | n | n
CC[n+]1c(/C=C/Nc2ccccc2)oc2ccccc21 | n | 52 | n | n
N#C/C(=C/c1ccc(N2CCCCC2)o1)c1cccc(F)c1 | n | 99[fluorescence artefact?] | n | n
CCC(=O)c1cc(F)c(N2CCN(S(=O)(=O)c3ccc(C)cc3)CC2)cc1C | n | n | n | n
O=[n+]1c2c(n([O-])c3cc(F)c(N4CCCC4)cc31)CCC2 | n | 66[fluorescence artefact?] | n | n
CCOc1c(Cl)cc(C(=O)Nc2ccccc2C(=O)O)cc1Cl | -4 | n | n | n
Cc1n[nH]c(=O)nc1Nc1ccc(O)cc1 | n | n | n | n
COc1[nH]c(/N=C/c2ccccc2)c(C#N)c1C#N | n | 38 | n | n
O=C(CSc1nnnn1C1CCCCC1)NCCc1ccccc1 | n | n | n | n
SMILES | Pyk2 oligo antag | Rev-RRE block | PTPN22 inh 2 | LYP act
O=c1[nH]c2cc3c(cc2cc1C(c1nnnn1Cc1ccccc1)N1CCCCCC1)OCCO3 (configuration not stated) | n | 41 | n | n
Cc1csc(NC(=O)CSc2nnc(Cn3c(=O)sc4ccccc43)n2-c2ccccc2)n1 | x | n | n | n
COc1cc(/C=C2\SC(=S)N(Nc3ncc(C(F)(F)F)cc3Cl)C2=O)ccc1O | -3.1 | n | n | n
CCN(Cc1ccccc1)C(c1ccncc1)c1nnnn1C(C)(C)C (configuration not stated) | n | x | x | x
COc1ccc(C2C=C(c3ccccc3)Nc3ncnn32)cc1 (configuration not stated) | n | 45 | n | n
Cc1ccc(S(=O)(=O)N/N=C/c2c(C)nn(-c3ccccc3)c2C)cc1 | n | n | n | n
O=C(C1=COCCO1)N1CCN(C(c2ccccc2)c2ccccc2)CC1 | n | n | n | n
